Bioassay records (PubChem)
KCNQ1 pot: potentiators or activators of human KCNQ1 potassium channel. CHO-K1 KCNQ1, thallium flux FluxOR fluorescence; hits give high values. B-score at 10 µM. hit rate 0.35% among 310,000. P51787;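 active means fluorescence ratio B-score, a plate-corrected score, at least three library SD, with initial intensity B-score within 5 SD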
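Medium – assay buffer, equal DMSO in all wells · Material – CHO-K1 cell line with stable KCNQ1 potassium channel expression · Signal – kinetic FluxOR thallium fluorescence, 10-s 1-Hz baseline, 110-s post-stimulus read · Compound – single concentration per compound, DMSO matched to controls · Schedule – 37 °C overnight plating, 90-min dark dye load, 20-min compound pretreatment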
KCNK3 block: human KCNK3 channel inhibition, primary screen. CHO-KCNK3 thallium flux, FluxOR fluorescence; hits give low values. B-score at 10 µM. hit rate 0.84% among 340,000. AID 602410;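 active means B-score under library mean minus 4 SD, starting fluorescence ratio at most library mean plus 5 SD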;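 further: more negative B-score means stronger inhibition of thallium flux through KCNK3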
KCNQ1 inh: human KCNQ1 channel inhibition | CHO-K1 KCNQ1, FluxOR thallium flux fluorescence; hits give high values | B-score at 10 µM | hit rate 1.3% among 310,000;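 active means compounds whose thallium flux B-score, printed positive for inhibition, exceeds three library SD while starting fluorescence stays within three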;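 further: channel opened by potassium depolarization with thallium stimulus after 20 min compound exposure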
hERG protect: shields human hERG channel from block by proarrhythmic agents | Q12809 | CHO-hERG, FluxOR thallium flux, dofetilide IC70 present | activation (rescue from dofetilide block), less the hit threshold, % at 10 µM | hit rate 0.51% among 310,000 | AID 1511;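 active means activation above the mean of controls blocked by dofetilide plus 5 SD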;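 further: thallium influx through hERG after potassium depolarization seen as dye fluorescence rise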
Cl transport mod: KCC2 (human) Cl- transport modulation; Q9H2X9; KCC2 cells, thallium flux FluoZin-2 fluorescence; B-score of Tl+ flux slope (higher = more flux/activation; lower = inhibition) at 10 µM; hit rate 2.2% among 190,000; AID 1456;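 active means thallium flux slope and its plate-corrected score both differing from the plate sample mean at a set confidence after two filtering rounds, in either direction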;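 further: slope of fluorescence scaled to starting intensity during 10 to 20 s after thallium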
Target sequence (Q9H2X9 whole entry, looked up): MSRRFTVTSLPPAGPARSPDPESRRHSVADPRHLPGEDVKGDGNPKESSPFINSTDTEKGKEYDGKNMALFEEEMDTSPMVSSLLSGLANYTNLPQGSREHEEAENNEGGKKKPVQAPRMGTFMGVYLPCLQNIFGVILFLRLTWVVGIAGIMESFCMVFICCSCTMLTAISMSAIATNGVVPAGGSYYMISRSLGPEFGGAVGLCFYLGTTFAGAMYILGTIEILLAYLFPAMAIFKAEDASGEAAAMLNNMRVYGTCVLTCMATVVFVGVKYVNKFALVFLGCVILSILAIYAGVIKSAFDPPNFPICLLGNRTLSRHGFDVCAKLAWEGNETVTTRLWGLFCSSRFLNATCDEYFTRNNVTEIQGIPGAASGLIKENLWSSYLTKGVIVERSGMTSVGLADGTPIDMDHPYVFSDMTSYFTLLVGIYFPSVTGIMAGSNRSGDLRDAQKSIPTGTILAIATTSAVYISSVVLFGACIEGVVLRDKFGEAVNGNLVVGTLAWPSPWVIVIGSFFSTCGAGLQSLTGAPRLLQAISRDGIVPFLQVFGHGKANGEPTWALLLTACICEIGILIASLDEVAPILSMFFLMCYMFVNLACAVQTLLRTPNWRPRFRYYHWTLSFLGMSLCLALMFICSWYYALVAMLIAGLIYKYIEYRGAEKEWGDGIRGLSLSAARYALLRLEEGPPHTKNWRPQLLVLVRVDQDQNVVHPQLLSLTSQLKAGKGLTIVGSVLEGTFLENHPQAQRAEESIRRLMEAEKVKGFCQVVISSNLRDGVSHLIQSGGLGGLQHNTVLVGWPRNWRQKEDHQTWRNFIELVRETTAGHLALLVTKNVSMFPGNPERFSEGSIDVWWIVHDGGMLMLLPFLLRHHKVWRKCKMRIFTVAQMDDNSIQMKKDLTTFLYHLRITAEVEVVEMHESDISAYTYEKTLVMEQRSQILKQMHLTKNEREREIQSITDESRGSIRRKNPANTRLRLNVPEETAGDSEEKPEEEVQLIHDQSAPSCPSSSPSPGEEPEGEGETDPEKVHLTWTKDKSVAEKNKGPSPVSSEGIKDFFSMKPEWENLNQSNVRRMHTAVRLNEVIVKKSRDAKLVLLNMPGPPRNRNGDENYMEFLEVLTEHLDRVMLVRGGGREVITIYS
KCNK9 inh: inhibitors of human KCNK9 two-pore domain potassium channel | hit rate 1.2% among 310,000 | HEK293 KCNK9, FluxOR thallium flux fluorescence; hits give low values | AID 488922 | B-score at 10 µM | Q9NPC2;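 active means ratio B-score over 3 SD below the library mean, with starting fluorescence within 5 SD of its mean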;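 further: negative B-score means less thallium flux so channel inhibition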
* = called active by the depositor; i = inactive; / = no result given. Most compounds without a hit are left out; they make up all but 4.1% or so of the library.

SMILES	KCNQ1 pot	KCNK3 block	KCNQ1 inh	hERG protect	Cl transport mod	KCNK9 inh
O=C(OCc1cccc([N+](=O)[O-])c1)c1ccc2ccccc2n1	i	i	i	5.2*	-1.22	i
CCn1c(=S)[nH]c2nc3c(cc2c1=O)CCCC3	i	i	i	-8.0	42.3*	i
CN(Cc1ccccc1)C(=O)c1cccc(NC(=O)Cc2cccc(NC(=O)C3CCN(C(=O)C4CCC4)CC3)c2)c1	/	i	/	/	/	/
COc1ccc(-c2ccc(OC)c([C@H]3[C@@H]4C=CCC[C@@]4(C)C(=O)N3Cc3ccccc3)c2)cc1OC	i	i	i	-15.8	0.00845	i
CC(=O)c1ccc(NC(=O)Nc2ccncc2)cc1	i	i	i	4.8*	-0.547	i
COc1ccc(Cl)cc1N1Cc2ccccc2C1	i	i	i	-0.2	-0.327	-7.23*
COc1ccc(C(=O)NNC(=O)CCc2ccccc2OC)cc1	i	i	i	-3.0	/	i
COc1cc(NC(=S)NNC(=O)C(C)(C)O)cc(OC)c1	i	i	i	8.9*	0.399	i
O=[N+]([O-])c1ccc(Cl)cc1P(=O)(O)c1cc(Cl)ccc1[N+](=O)[O-]	/	i	/	/	/	/
Cc1cc(N=NC(=O)c2ccccc2O)c2ccccc2c1O	i	i	i	-8.8	-3.55*	i
CCCCCCCCCc1nc2sc3c(c2c(=O)n1NC(=O)c1ccc([N+](=O)[O-])cc1)CC(C)(C)OC3	i	i	7*	-9.7	0.0459	i
CC(OC(=O)c1ccccc1Br)C(=O)Nc1nc(-c2cccc([N+](=O)[O-])c2)cs1 (stereo not given)	i	i	i	-4.4	-0.00126	i
Cc1ccc(S(=O)(=O)N2CCCCC2)cc1NC(=O)c1cc2ccccc2o1	/	-9.02*	/	/	/	/
CCCCn1c(N)c(N(CC(C)C)C(=O)CCNC(=O)c2ccc(Br)cc2)c(=O)[nH]c1=O	i	i	i	-3.6	/	i
O=C(c1ccc([N+](=O)[O-])s1)N1CCN(c2ccc(C(F)(F)F)cn2)CC1	i	i	i	-3.2	/	i
CCCn1nnnc1SCC(=O)Nc1nnc(CC)s1	i	i	i	16.8*	0.00164	i
O=[N+]([O-])c1ccc(C2=NN(c3ccccc3)C(c3ccco3)C2)cc1 (stereo not given)	i	i	8*	-30.9	1.03	i
C/C(=N\NC(=O)c1ccc(-c2ccccc2)cc1)C1C(=O)c2ccccc2C1=O	i	i	7*	-24.4	0.93	i
Cc1ccc(NC(=O)CN2C(=O)N/C(=C\c3ccco3)C2=O)cc1	/	i	/	/	/	/
CSc1ncc(Cl)c(C(=O)Nc2cccc(C)c2)n1	i	i	i	-11.6	-1.71	i
O=C(O)c1cn(-c2ccccc2)nc1-c1ccc(Cl)cc1	i	i	i	-5.1	-3.76*	i
Cc1cccn2c(=O)c3cc(C(=O)NC4CCCC4)c(=N)n(Cc4ccc(F)cc4)c3nc12	i	i	i	-18.6	/	i
CC[C@]1(C(=O)OC)[C@H]2C(=O)N(C)C(=O)[C@H]2[C@H]2CN=C(SC)N21	/	i	/	/	/	/
Cc1c(CCOC(=O)CC23CC4CC(CC(C4)C2)C3)sc[n+]1CC(=O)c1ccccc1	i	i	6*	-19.9	1.15	i
CSc1ccccc1C(=O)C1CCCN(C(=O)c2ccc(N3CCOCC3)cc2)C1 (stereo not given)	i	i	i	1.8	0.372	i
SMILES	KCNQ1 pot	KCNK3 block	KCNQ1 inh	hERG protect	Cl transport mod	KCNK9 inh
N#Cc1c(NC(=O)CSc2n[nH]c(Cc3ccccc3)n2)oc(-c2ccccc2)c1-c1ccccc1	i	i	9*	-7.2	-1.25	i
O=c1nc(Nc2ccccc2)oc2ccccc12	i	i	i	-9.9	0.218	i
CC(C)N(C(=O)CSc1ncnc2sc(-c3ccccc3)cc12)C(C)C	i	i	i	-10.0	7.06*	i
COc1ccc(C(=O)Nc2cc3c(cc2N2CCCCC2)n(C)c(=O)n3C)cc1OC	i	i	i	-8.8	/	i
COC(=O)c1cc(C(=O)N2CCc3ccccc32)cc([N+](=O)[O-])c1	i	i	i	-2.8	/	i
CCCN(CC(=O)Nc1ccccc1C)C(=O)COc1c(Cl)cccc1Cl	i	i	i	-14.5	/	i
Cc1cc(Br)ccc1NC(=O)CSCc1c(C)noc1C	/	i	/	/	/	/
Cc1onc(-c2c(F)cccc2Cl)c1C(=O)Nc1cccc(S(=O)(=O)N2CCOCC2)c1	/	i	/	/	/	/
O=C(NCC(c1cccs1)N1CCOCC1)c1ccc(OCc2ccccc2)cc1 (stereo not given)	/	i	/	/	/	/
Clc1ccc2c(c1)C(N1CCNCC1)Cc1ccccc1S2 (stereo not given)	i	i	6*	-22.6	0.0488	i
Cc1ccc(C(=O)CC(=O)c2ccccc2)cc1	i	i	i	-6.1	/	i
Cc1cccc(C)c1C(=NCCN(C)C)c1ccccc1	i	i	i	-11.9	/	i
Cn1c(C(N)=O)cnc1Sc1ncc(C(F)(F)F)cc1Cl	i	i	i	-5.2	0.823	i
O=C1C2C3C=CC(C3)C2C(=O)N1/N=C/c1cc(Br)cc([N+](=O)[O-])c1O (stereo not given)	i	i	7*	-6.3	/	i
O=C(COc1ccccc1Cl)N(Cc1cccs1)C1CCS(=O)(=O)C1 (stereo not given)	i	i	i	-5.4	/	i
O=C(NC1CC2CCCC(C1)N2C(=O)Nc1ccc(Cl)c(C(F)(F)F)c1)C1CC1 (stereo not given)	i	i	i	-13.6	-1.07	i
CCCCCCCC/C=C\CCCCCCCC(=O)O	i	i	i	13.1*	-0.00128	i
COc1ccc(C(=O)CC(=O)C(=O)NCCc2cccc(C)c2)cc1	i	i	i	-6.9	8.33*	i
COc1cccc(NC(=O)CN(C)C(=O)c2cc(-c3ccccc3)nc3ccc(C)cc23)c1	/	i	/	/	/	/
O=C(NC12CC3CC(CC(C3)C1)C2)N(Cc1ccccc1)Cc1ccncc1	i	i	6*	-9.8	-1.14	i
COc1cccc(CSc2nccn2C)c1	i	i	i	-3.3	/	i
CC[C@@]1(C(=O)OC)N[C@H](CN(C)C(=O)COC)[C@@H]2C(=O)N(Cc3ccccc3)C(=O)[C@@H]21	/	i	/	/	/	/
